Tests used:
Staphylococcus aureus [1] = experiment: Sterilization time for contact germicidal efficiency (CGE) of salt was tested against Staphylococcus aureus at pH 7.0, concentration 1042.1 ppm; assay type: functional
How it was run: (§1)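 Test solutions of the quaternary salt in buffer stood 30 min at room temperature. 0.2 mL of overnight broth culture was added to 5 mL of solution. Inocula: S. aureus ATCC 6538 6-8 × 10^6 cfu/mL, P. aeruginosa ATCC 9027 12-13 × 10^6/mL, S. pyogenes ATCC 19615 5 × 10^6 cfu/mL. At 0.5-30 min intervals a loop was subcultured into nutrient broth and incubated 7 days at 37 °C. Sterilization time is the first interval giving no growth.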

Streptococcus pyogenes [2] = experiment: Sterilization time for contact germicidal efficiency (CGE) of salt was tested against at Streptococcus pyogenes at pH 7.0, concentration 1042.1 ppm; assay type: functional
How it was run: (§2)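 Streptococcus pyogenes ATCC 19615 overnight culture, 5 × 10^6 cfu/mL; 0.2 mL into 5 mL test solution of salt in buffer, left 30 min at room temperature beforehand. At timed intervals (0.5 to 30 min), a 3-mm loop was transferred to sterile nutrient broth and incubated at 37 °C for 7 days. Sterilization time is the shortest interval without growth; buffer-only and viability controls were run.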

Pseudomonas aeruginosa [3] = experiment: Sterilization time for contact germicidal efficiency (CGE) of salt was tested against at Pseudomonas aeruginosa at pH 7.0, concentration 1042.1 ppm; assay type: functional; how it was run: as §1
[4] = Toxicity of the salt was tested on white swiss male mice after intraperitoneal administration; assay type: organism-based; conditions: mouse, in vivo, ip
How it was run: (§3)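 Male White Swiss mice (MCR-ICR), 20-23 g, 10-20 per dose. Salt given in isotonic NaCl, pH 7.0 (adjusted with sodium bicarbonate). LD50 with confidence limits was calculated by Litchfield–Wilcoxon.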

[5] = Toxicity of the salt was tested on white swiss male mice after oral administration; assay type: organism-based; conditions: mouse, in vivo
How it was run: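 Male White Swiss mice (MCR-ICR), 20-23 g, 10-20 per dose, dosed orally. At higher doses the salt was given in 0.8% NaCl brought to pH 5.84 with sodium bicarbonate. LD50 was calculated by Litchfield–Wilcoxon.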

[6] = Toxicity of the salt was tested on white swiss male mice after intravenous administration; assay type: organism-based; conditions: mouse, in vivo; how it was run: as §3
Salmonella typhimurium [7] = test system: Salmonella typhimurium
Staphylococcus aureus [8] = experiment: Sterilization time for contact germicidal efficiency (CGE) of salt was tested against at Staphylococcus aureus at pH 8.0, concentration 1042 ppm; assay type: functional, organism-based
Staphylococcus aureus [9] = experiment: Sterilization time for contact germicidal efficiency (CGE) of salt was tested against Staphylococcus aureus at pH 7.0, concentration 1031 ppm; assay type: functional, organism-based
Streptococcus pyogenes [10] = experiment: Sterilization time for contact germicidal efficiency (CGE) of salt was tested against at Streptococcus pyogenes at pH 7.0, concentration 1031 ppm; assay type: functional, organism-based
Pseudomonas aeruginosa [11] = test system: Pseudomonas aeruginosa
Streptococcus pyogenes [12] = test system: Streptococcus pyogenes
Pseudomonas aeruginosa [13] = experiment: Sterilization time for contact germicidal efficiency (CGE) of salt was tested against at Pseudomonas aeruginosa at pH 8.0, concentration 1042 ppm; assay type: functional, organism-based
Staphylococcus aureus [14] = experiment: Sterilization time for contact germicidal efficiency (CGE) of salt was tested against at Staphylococcus aureus at pH 7.0, concentration 1031 ppm; assay type: functional, organism-based
Staphylococcus aureus [15] = experiment: Minimum inhibitory concentration of salt was tested against Staphylococcus aureus aureus at 0.1 M NaH2PO4 adjusted to pH 7.0; assay type: functional
How it was run: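 Bacteria grown 18-20 h at 37 °C in tryptose phosphate broth, adjusted to OD650 0.01, then diluted into double-strength medium to about 2 × 10^5 viable organisms/mL. Compound in 0.1 M NaH2PO4 pH 7.0 was serially twofold diluted into sterile water and added 1:1 to the cultures. MIC read after 18-20 h at 37 °C, with viability, sterility and buffer controls.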

Streptococcus pyogenes [16] = experiment: Sterilization time for contact germicidal efficiency (CGE) of salt was tested against at Streptococcus pyogenes at pH 6.0, concentration 1007 ppm; assay type: functional, organism-based
Pseudomonas aeruginosa [17] = experiment: Sterilization time for contact germicidal efficiency (CGE) of salt was tested against at Pseudomonas aeruginosa at pH 6.0, concentration 1007 ppm; assay type: functional, organism-based
Streptococcus pyogenes [18] = experiment: Sterilization time for contact germicidal efficiency (CGE) of salt was tested against at Streptococcus pyogenes at pH 8.0, concentration 1042 ppm; assay type: functional, organism-based
Bacillus subtilis [19] = test system: Bacillus subtilis
Staphylococcus aureus [20] = experiment: Sterilization time for contact germicidal efficiency (CGE) of salt was tested against at Staphylococcus aureus at pH 6.0, concentration 1007 ppm; assay type: functional, organism-based
Pseudomonas aeruginosa [21] = experiment: Sterilization time for contact germicidal efficiency (CGE) of salt was tested against at Pseudomonas aeruginosa at pH 7.0, concentration 1031 ppm; assay type: functional, organism-based
Staphylococcus aureus [22] = experiment: Sterilization time for contact germicidal efficiency (CGE) of salt was tested against Staphylococcus aureus at pH 7.0, concentration 1116.0 ppm; assay type: functional; how it was run: as §1
Pseudomonas aeruginosa [23] = experiment: Minimum inhibitory concentration of salt was tested against Pseudomonas aeruginosa at 0.1 M NaH2PO4 adjusted to pH 7.0; assay type: functional
Streptococcus pyogenes [24] = experiment: Sterilization time for contact germicidal efficiency (CGE) of salt was tested against at Streptococcus pyogenes at pH 7.0, concentration 1116.0 ppm; assay type: functional; how it was run: as §2
Salmonella typhimurium [25] = experiment: Minimum inhibitory concentration of salt was tested against Salmonella Typhimurium […] at 0.1 M NaH2PO4 adjusted to pH 7.0; assay type: functional; conditions: Salmonella enterica
Bacillus subtilis [26] = experiment: Minimum inhibitory concentration of salt was tested against Bacillus subtilis at 0.1 M NaH2PO4 adjusted to pH 7.0; assay type: functional
Pseudomonas aeruginosa [27] = experiment: Sterilization time for contact germicidal efficiency (CGE) of salt was tested against at Pseudomonas aeruginosa at pH 7.0, concentration 1116.0 ppm; assay type: functional; how it was run: as §1
Streptococcus pyogenes [28] = experiment: Minimum inhibitory concentration of salt was tested against Streptococcus pyogenes aureus at 0.1 M NaH2PO4 adjusted to pH 7.0; assay type: functional
Pseudomonas aeruginosa [29] = experiment: Sterilization time for contact germicidal efficiency (CGE) of salt was tested against Pseudomonas aeruginosa at pH 7.0, concentration 254 ppm; assay type: functional
Staphylococcus aureus [30] = experiment: Sterilization time for contact germicidal efficiency (CGE) of salt was tested against Staphylococcus aureus at pH 7.0, concentration 254 ppm; assay type: functional
Streptococcus pyogenes [31] = experiment: Sterilization time for contact germicidal efficiency (CGE) of salt was tested against Streptococcus pyogenes at pH 7.0, concentration 254 ppm; assay type: functional

CCCCCCCCCCCCCC(=O)OC[n+]1ccccc1.[Cl-]
Time (Staphylococcus aureus [1]): 1 min
Time (Streptococcus pyogenes [2]): 0.5 min
Time (Pseudomonas aeruginosa [3]): 1 min

CCCCCCCCCCCC(=O)OC[N+]1=CN(C)CC1.[Cl-]
LD50 [4]: 155 mg/kg
LD50 [5]: 4110 mg/kg
LD50 [6]: 75 mg/kg

Hexadecyl-trimethyl-ammonium bromide
MIC (Salmonella typhimurium [7]): 64.3 p.p.m.
TIME (Staphylococcus aureus [8]): 0.00833 h
TIME (Staphylococcus aureus [9]): 0.00833 h
TIME (Streptococcus pyogenes [10]): 0.00833 h
MIC (Pseudomonas aeruginosa [11]): 128 p.p.m.
MIC (Streptococcus pyogenes [12]): < 2 p.p.m.
TIME (Pseudomonas aeruginosa [13]): 0.00833 h
TIME (Staphylococcus aureus [14]): 0.00833 h
MIC (Staphylococcus aureus [15]): < 2 p.p.m.
TIME (Streptococcus pyogenes [16]): 0.00833 h
TIME (Pseudomonas aeruginosa [17]): 0.00833 h
TIME (Streptococcus pyogenes [18]): 0.00833 h
MIC (Bacillus subtilis [19]): < 2 p.p.m.
TIME (Staphylococcus aureus [20]): 0.00833 h
TIME (Pseudomonas aeruginosa [21]): 0.00833 h

CCCCCCCCCCCC(=O)OC[n+]1cccc(C(=O)NCC)c1.[Cl-]
MIC (Staphylococcus aureus [15]): 130 µg/mL
Time (Staphylococcus aureus [22]): 0.5 min
MIC (Pseudomonas aeruginosa [23]): 1040 µg/mL
Time (Streptococcus pyogenes [24]): 0.5 min
MIC (Salmonella typhimurium [25]): 522 µg/mL
MIC (Bacillus subtilis [26]): 32.6 µg/mL
Time (Pseudomonas aeruginosa [27]): 3 min
MIC (Streptococcus pyogenes [28]): 32.6 µg/mL

Cn1ccnc1 [1-METHYLIMIDAZOLE]
Time (Pseudomonas aeruginosa [29]): >30 min
Time (Staphylococcus aureus [30]): >30 min
Time (Streptococcus pyogenes [31]): >30 min

From ChEMBL document CHEMBL1121429, “Soft drugs. 1. Labile quaternary ammonium salts as soft antimicrobials” (J Med Chem, 1980)
